For one series, the system named is Erythrocyte. Description: Hemolytic activity in human RBC at 10 to 320 ug/ml incubated for 1 hr by spectrophotometry. In kind it is ADME, cell-based. The method, boiled down: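 Fresh heparinized human blood diluted in PBS pH 7.4, washed 3x, resuspended to ~20 vol%. Erythrocyte suspension mixed 1:1 with 1:2 serial berberine dilutions in PBS. PBS served as negative control, 0.2 vol% Triton X-100 as positive control.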

For series [1], the target named is T1, MexXY/OprM (Pseudomonas aeruginosa (strain ATCC 15692 / DSM 22644 / CIP 104116 / JCM14847 / LMG 12228 / 1C / PRS 101 / PAO1)) (UniProt Q51487+Q9ZNG9+Q9ZNG8). Description: Inhibition of MexXY/OPRM in Pseudomonas aeruginosa K767 assessed as bacterial growth up to 320 ug/ml incubated for 24 to 48 hrs by broth microdilution method. Format: protein-complex assay. The method, boiled down:
(§1)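 Broth microdilution per CLSI, with P. aeruginosa ATCC 27853 as reference strain, in 2-fold dilution series. Plates were incubated at 37°C and read for visible growth at 24 and 48 h. Berberine stock was in 50% DMSO/50% methanol, with final DMSO kept near 1%. Berberine was tested at 10–320 µg/ml, alone or at a fixed level with serial tobramycin.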

Series [2] concerns the target T1, MexXY/OprM (Pseudomonas aeruginosa (strain ATCC 15692 / DSM 22644 / CIP 104116 / JCM14847 / LMG 12228 / 1C / PRS 101 / PAO1)). Description: Inhibition of MexXY/OPRM in Pseudomonas aeruginosa C76 assessed as bacterial growth up to 320 ug/ml incubated for 24 to 48 hrs by broth microdilution method. Format: protein-complex assay. The method, boiled down:
(§2)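 Broth microdilution following CLSI guidelines, with P. aeruginosa ATCC 27853 as reference strain. Berberine was tested at 2-fold concentrations from 10 to 320 µg/ml, dissolved in 50% DMSO/50% methanol, with the top concentration set to keep final DMSO close to 1%. Plates were incubated at 37°C and read for visible growth at 24 and 48 h.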

For series [3] the target is unchanged. Description: Inhibition of MexXY/OPRM in Pseudomonas aeruginosa C89 assessed as bacterial growth up to 320 ug/ml incubated for 24 to 48 hrs by broth microdilution method. In kind it is protein-complex assay. The method, boiled down: as §1
Series [4] has the same target. Description: Inhibition of MexXY/OPRM in Pseudomonas aeruginosa C84 assessed as bacterial growth up to 320 ug/ml incubated for 24 to 48 hrs by broth microdilution method. In kind it is protein-complex assay. The method, boiled down:
as §1

For series [5] the target is unchanged. Put plainly: Inhibition of MexXY/OPRM in Pseudomonas aeruginosa C31 assessed as bacterial growth up to 320 ug/ml incubated for 24 to 48 hrs by broth microdilution method. In kind it is protein-complex assay. The method, boiled down:
as §2

Series [6] shares this target. Description: Inhibition of MexXY/OPRM in Pseudomonas aeruginosa C95 assessed as bacterial growth up to 320 ug/ml incubated for 24 to 48 hrs by broth microdilution method. Format: protein-complex assay. The method, boiled down:
as §1

The source made the active and inactive calls. The calls are words filed in the database; no cut-off is given here.

`COc1ccc2cc3[n+](cc2c1OC)CCc1cc2c(cc1-3)OCO2` [BERBERINE]: the Activity entry in the series with Erythrocyte was “Non-Toxic”. In addition, the inhibition entry in series [1], in series [2], in series [3], in series [4], in series [5] and in series [6] was “inactive” in each case.

These data come from ChEMBL document CHEMBL4334451, “Natural Alkaloid Berberine Activity against Pseudomonas aeruginosa MexXY-Mediated Aminoglycoside Resistance: In Silico and in Vitro Studies” (J Nat Prod, 2019).
